The values that follow come from ChEMBL document CHEMBL4706643 (J Med Chem, 2021).

Data set [1] in a line: Tmax in C57BL/6 mouse at 10 mg/kg, ip. Type of data set: ADME, organism-based. As to conditions: in vivo. In outline:
(§1)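 Male C57BL/6 mice (n = 3), single dose IV 5 mg/kg, IP 10 mg/kg or PO 10 mg/kg in DMSO:cremophor:0.9% NaCl 5:5:90; plasma parameters reported as means.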

Data set [2] deals with T1, Hepatic sodium/bile acid cotransporter (Homo sapiens, UniProt Q14973).
T1 sequence (Q14973 whole entry): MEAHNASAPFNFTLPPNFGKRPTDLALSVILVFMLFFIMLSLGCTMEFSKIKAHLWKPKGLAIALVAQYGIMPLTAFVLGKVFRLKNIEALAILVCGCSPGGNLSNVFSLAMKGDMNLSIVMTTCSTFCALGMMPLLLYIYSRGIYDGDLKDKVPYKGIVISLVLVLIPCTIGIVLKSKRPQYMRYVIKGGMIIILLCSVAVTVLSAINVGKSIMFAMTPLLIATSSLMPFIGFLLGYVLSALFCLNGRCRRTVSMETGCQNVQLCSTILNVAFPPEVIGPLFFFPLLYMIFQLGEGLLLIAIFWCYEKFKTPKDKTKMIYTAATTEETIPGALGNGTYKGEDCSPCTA
Briefly: Inhibition of human NTCP-mediated [3H]-TCA uptake expressed in human HepG2 cells at 2 uM incubated for 2 hrs followed by substrate addition and measured for 10 mins by microbeta liquid scintillation counter analysis. Type of data set: cell-based. Conditions: hepg2, 2.167 h, time 130 min. In outline:
(§2)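 HepG2 cells expressing NTCP (human, mouse, monkey or tree shrew) seeded 4–6 h, PMM 20–24 h; compound 2 h, then Na+ Ringer's buffer with 2 μM 3H-TCA, 37 °C 10 min; PBS washes, lysis in 1% Triton X-100, scintillation counting. Single-concentration lines at 2 μM.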

Data set [3] can be described thus: AUC (0 to infinity) in C57BL/6 mouse at 10 mg/kg, ip. Type of data set: ADME, organism-based. Details: time infinity, route intraperitoneal, dose 10 mg/kg. As to conditions: in vivo. In outline:
(§3)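 Male C57BL/6 mice, n = 3, dosed IV at 5 mg/kg, IP at 10 mg/kg or by oral gavage (PO) at 10 mg/kg. All doses formulated in DMSO:cremophor:0.9% NaCl = 5:5:90. AUC from time zero to infinity (h*ng/mL) was derived from plasma drug levels and is reported as the mean of the males.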

In data set [4] the test system is Hepatitis delta virus. Briefly: Antiviral activity against HDV infected in human HepG2-NTCP cells assessed as reduction in HDV delta Ag measured 5 days post infection by DAPI staining based immunofluorescence assay relative to control. The format is functional, cell-based. Conditions: time 5.0 day. In outline:
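HepG2-NTCP cells infected with HDV in presence of compound; delta antigen stained at dpi 5 with FITC-labelled anti-delta antibody, nuclei with DAPI; high-content imaging and image analysis give infection ratio relative to DMSO control.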

The test system of data set [5] is Hepatitis delta virus. As to the kind of experiment: Antiviral activity against HDV infected in C57B/L transgenic mouse harbouring human NTCP assessed as decrease in viral RNA levels in liver at 40 mg/kg, ip administered for 2 consecutive days followed by HDV challenge at day 2 and measured at day 8 post infection by qPCR analysis. As to conditions: time 8.0 day. Type of data set: functional, organism-based. In outline: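 Neonatal hNTCP-transgenic C57B/L mice received 40 mg/kg i.p. before HDV inoculation, either once or on two consecutive days (n = 4 per group; vehicle group n = 5). HDV was given at 5 × 10⁹ Geq i.p. on day 9 after birth, and mice were sacrificed on day 15. Liver RNA was assayed by RT-qPCR on cDNA from 20 ng RNA, with NTCP mRNA also measured. Group medians are shown.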

In data set [6] the test system is Hepatitis delta virus. As to the kind of experiment: Antiviral activity against HDV infected in NTCP-edited FVB mouse assessed as decrease in viral RNA levels in liver at 30 mg/kg, po administered for 8 days via gavage followed by HDV challenge at day 2 and measured at day 8 post infection by qPCR analysis. Conditions: time 8.0 day.
A short description of data set [7]: AUC (0 to infinity) in C57BL/6 mouse at 5 mg/kg, iv. Details: time infinity, route intravenous, dose 5 mg/kg. Type of data set: ADME, organism-based. Conditions: in vivo. In outline: as §3
Data set [8] addresses T1, Hepatic sodium/bile acid cotransporter. Briefly: Inhibition of Myr95F binding to human NTCP expressed in HepG2 cells assessed as decrease in cell membrane staining at 1 uM incubated for 2 hrs by fluorescence staining based analysis. Conditions: hepg2, 2 h. In outline: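 HepG2-NTCP cells stained with fluorescent Myr59F pre-S1 peptide in presence of DMSO, compound (1 μM) or Myr47 (200 nM); membrane staining intensity quantified.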

Data set [9] in a line: Bioavailability in C57BL/6 mouse at 10 mg/kg, ip. Type of data set: ADME, organism-based. As to conditions: in vivo. In outline: as §1
Data set [10] concerns the target T2, Ileal sodium/bile acid cotransporter (Homo sapiens, UniProt Q12908).
T2 sequence (Q12908 whole entry): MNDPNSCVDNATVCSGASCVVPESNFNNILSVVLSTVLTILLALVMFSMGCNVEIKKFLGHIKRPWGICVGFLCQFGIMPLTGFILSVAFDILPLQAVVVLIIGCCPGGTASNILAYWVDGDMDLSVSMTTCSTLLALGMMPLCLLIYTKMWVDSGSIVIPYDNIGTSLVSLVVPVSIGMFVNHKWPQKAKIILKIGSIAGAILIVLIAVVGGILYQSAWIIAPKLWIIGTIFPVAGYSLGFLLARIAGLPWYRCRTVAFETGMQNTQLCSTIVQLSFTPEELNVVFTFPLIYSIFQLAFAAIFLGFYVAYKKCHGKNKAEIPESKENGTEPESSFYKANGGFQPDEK
Briefly: Inhibition of human ASBT.

Data set [11] can be described thus: Intrinsic clearance in mouse liver microsomes at 1 uM preincubated for 5 mins followed by NADPH addition and measured upto 60 mins by LC-MS analysis. As to conditions: read-out: CLH. Type of data set: ADME, Microsome. In outline:
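Human or mouse liver microsomes, final 1 mg/mL in 0.05 M phosphate buffer pH 7.4; compound final 1 μM, preincubated 37 °C 5 min, started with 1 mM NADPH; sampled at 0, 5, 15, 30, 60 min, methanol quench, −20 °C 1 h, centrifuged, supernatant by LC–MS.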

Data set [12] in a line: Tmax in C57BL/6 mouse at 10 mg/kg, po. Type of data set: ADME, organism-based. Conditions: in vivo. In outline:
as §1

The nature of data set [13]: AUC (0 to infinity) in C57BL/6 mouse at 10 mg/kg, po. Type of data set: ADME, organism-based. Details: route oral, time infinity, dose 10 mg/kg. Conditions: in vivo. In outline:
as §3

The subject of data set [14] is Hepatitis B virus. As to the kind of experiment: Antiviral activity against HBV infected in primary human hepatocytes. The format is functional, organism-based. As to conditions: Hepatocyte.
In data set [15] the test system is Hepatitis B virus. Briefly: Antiviral activity against HBV genotype B infected in human HepG2-NTCP cells assessed as reduction in HBeAg secretion at 2 uM cells inoculated with virus for 4 hrs at room temperature and 37 degree C for 24 hrs followed inoculum changed with PMM medium for every 2 days until day 5 post infection by ELISA. Type of data set: functional, organism-based. Conditions: time 28.0 hrs. In outline:
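HepG2-NTCP cells seeded 4–6 h, then primary maintenance medium 20–24 h; virus inoculum plus compound dilutions 4 h at room temperature, then 37 °C 24 h; medium changed every 2 days to PMM with 2% FBS until day 5 post infection. Secreted HBeAg measured by ELISA; IC50 by nonlinear regression from six or more points, three repeats.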

Data set [16] deals with HepG2. Briefly: Inhibition of monkey NTCP-mediated [3H]-TCA uptake expressed in human HepG2 cells at 2 uM incubated for 2 hrs followed by substrate addition and measured for 10 mins by microbeta liquid scintillation counter analysis. The format is cell-based. Conditions: Macaca mulatta. In outline:
as §2

Data set [17] relates to HepG2. As to the kind of experiment: Cytotoxicity against human HepG2 cells at 100 uM. Conditions: hepg2, 100 µM. The format is cell-based.

Molecules are shown by their SMILES. Activity calls are given as the source filed them. No cut-off for these calls is given here.

Turning to `CC[C@@H]1NC(=O)[C@H]([C@@H]2O[C@@H](Sc3cccc(OCc4ccccc4)c3)C[C@H]2C)N(C)C(=O)[C@H](C(C)C)N(C)C(=O)[C@H](CC(C)C)N(C)C(=O)[C@H](CC(C)C)N(C)C(=O)[C@@H](C)NC(=O)[C@H](C)NC(=O)[C@H](CC(C)C)N(C)C(=O)[C@H](C(C)C)NC(=O)[C@H](CC(C)C)N(C)C(=O)CN(C)C1=O`, the Tmax is 2 h in [1] and 1 h in data set [12]. Also, the “inhibition (INH)” value in [2] is “Active”; in data set [8], “Active”; in data set [10] it was “Not Active”. For the same compound, the AUC(0-inf) in data set [3] was 87.4 µg·h/mL; in data set [7], 39.7 µg·h/mL; in [13], 14.5 µg·h/mL. Further, the Activity result is “Dose-dependent effect” in [4] and “Non-Toxic” in data set [17]. The outcome in data set [5], in data set [6] and in data set [15] was Active. For the same compound, the bioavailability in [9] was 110%. The microsomal CLint at 1 µM in data set [11] is 4.1 µL/min/mg. This compound registered an IC50 in data set [14] of 0.059 µM. Also, the inhibition result in data set [16] is “Active”.
